XiGFP reactiv – activators of inactive X chromosome reactivation, primary screen, imaging, XiGFP fibroblasts, GFP high-content imaging, set 2; XiGFP mouse fibroblasts, % GFP-positive cells imaging, 3 d; cells co-treated with 5-aza-dC sensitizer; scaled so ellipticine positive control = 100%; activation, % at 7.58 µM; 0.055% of 360,000 active;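 active = mean normalized replicate activation at least 10% and every replicate at or above 10%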;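 note: 0% = median of on-plate neutral control wells and 100% = ellipticine 6 µM median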
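System: SV40-immortalized XiGFP fibroblast cells, line 68-5-11 / Incubation: 3-day compound exposure, then 15 min fixation at room temperature / Compound: single concentration per compound, delivered by pin transfer / Buffer or medium: DMEM plus 5-aza-dC sensitizer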
ARNT-TACC3 inh – disruptors of ARNT/TACC3 protein interaction, primary screen, biochemical, AlphaScreen, single concentration; Transforming acidic coiled-coil-containing protein 3 (Homo sapiens), Q9Y6A5; inhibition, % at 9.99 µM; AlphaScreen His-ARNT PAS-B/GST-TACC3 binding, luminescence; TACC3 fragment carries E629A point mutation; 0.66% of 390,000 active;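 active = mean inhibition of replicates at least 50% and at least half of replicates each reaching 50%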;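 note: 0% = complete ARNT plus TACC3 wells and 100% = ARNT alone without TACC3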
sPLA2-III inh – human group III sPLA2 inhibitors, primary screen, biochemical, QFRET, BODIPY PC-A2 liposome substrate; Group 3 secretory phospholipase A2 (Homo sapiens), Q9NZ20; QFRET BODIPY PC-A2 liposome hydrolysis, fluorescence; inhibition, % at 12.2 µM; 0.56% of 370,000 active;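 active = inhibition above mean plus 3 SD of compounds lying within the high and low control bounds, cut at about 19% in these data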;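 note: 0% = median of test compound wells and 100% = no enzyme DMSO wells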
Target sequence (Q9NZ20 whole entry, looked up): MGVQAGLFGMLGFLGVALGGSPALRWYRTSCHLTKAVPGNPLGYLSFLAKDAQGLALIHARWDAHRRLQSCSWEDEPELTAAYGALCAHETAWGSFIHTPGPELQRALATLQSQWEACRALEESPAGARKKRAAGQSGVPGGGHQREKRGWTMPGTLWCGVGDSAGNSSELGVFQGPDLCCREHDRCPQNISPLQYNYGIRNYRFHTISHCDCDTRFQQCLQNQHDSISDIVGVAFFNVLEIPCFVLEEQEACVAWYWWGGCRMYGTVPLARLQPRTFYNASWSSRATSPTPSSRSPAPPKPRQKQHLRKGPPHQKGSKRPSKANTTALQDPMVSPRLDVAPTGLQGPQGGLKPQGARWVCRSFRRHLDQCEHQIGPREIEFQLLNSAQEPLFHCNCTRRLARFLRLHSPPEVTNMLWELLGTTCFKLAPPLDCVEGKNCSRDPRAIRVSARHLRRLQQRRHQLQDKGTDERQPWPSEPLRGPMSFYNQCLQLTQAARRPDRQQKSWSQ
SR-BI DiI inh – inhibitors of SR-BI mediated HDL lipid uptake, primary screen, ldlA[mSR-BI] cells, fluorescence, single point; ldlA[mSR-BI] CHO cells, DiI-HDL uptake fluorescence, 3 h; inhibition, % at 12.5 µM; 0.96% of 320,000 active; Scavenger receptor class B member 1 (Mus musculus), Q61009;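 active = mean replicate inhibition of at least 70% and a set share of replicates each scoring 70 or more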;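 note: 0% = median of neutral control wells and 100% = median of positive control wells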
SR-BI uptake up – activators of SR-BI mediated DiI-HDL uptake, primary screen, ldlA[mSR-BI] CHO cells, DiI fluorescence | 3 h; 100 = double the neutral-control signal | activation, % at 12.5 µM | 0.096% of 320,000 active;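 active = mean replicate activation of at least 60% and every replicate at or above 60%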;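 note: 0% = median plate neutral-control signal and 100% = twice that signal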
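system = CHO ldlA[mSR-BI] cells, LDL receptor-null, SR-BI overexpressing | medium = Ham's F12 with 0.5% BSA, HEPES 25 mM, pH 7.4 | probe or stimulus = DiI-HDL 10 µg/mL | compound dosing = single-point compound dose | incubation = compound exposure 3 h, 37 °C | technique = DiI fluorescence, bottom read | read-out = cell-associated DiI fluorescence as measure of HDL uptake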
NSD2 HMT inh – NSD2 histone methyltransferase inhibitors, primary screen, biochemical, AlphaScreen, single concentration, set 2; Histone-lysine N-methyltransferase NSD2 (Homo sapiens), O96028; NSD2 peptide methylation, 120 min; inhibition, % at 12.5 µM; 0.54% of 310,000 active; in the data active = inhibition above about 50%
sPLA2 confirm – human group III sPLA2 inhibitors, confirmation, biochemical, QFRET, triplicate; shares compounds with sPLA2-III inh; recombinant hGIII-sPLA2, BODIPY PC-A2 QFRET fluorescence; inhibition, % at 12.2 µM; 34% of 2,000 active; AID 743280, 2014;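 active = mean inhibition across triplicates above the hit cutoff set in the earlier primary screen, cut at about 19% in these data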;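 note: 0% = enzyme with DMSO and 100% = DMSO wells lacking enzyme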
535nm interf – 535nm fluorescence optical interference, confirmation, artefact control for HGIII-sPLA2 inhibitor project, biochemical, QFRET. shares compounds with sPLA2-III inh. BODIPY FL product fluorescence interference. inhibition, % at 12.2 µM. 8.5% of 2,000 active;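 active = average inhibition above the solvent-only control mean plus 3 SD, cut at about 6% in these data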;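 note: 0% = DMSO with substrate plus product and 100% = DMSO with substrate alone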
BODIPY interf DR – 535nm fluorescence optical interference, dose response, artefact control for HGIII-sPLA2 inhibitor project, biochemical, QFRET. shares compounds with sPLA2-III inh. BODIPY FL product fluorescence interference, cell-free. IC50, µM. 240 tested, under 10 active;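 active = IC50 at or below 10 µM; inactive = IC50 above 10 µM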
* hit, by the source's call; . = no result given. Rows were chosen to be rich in hits. Some 2% of all compounds tested hit in one or more screens of this group.

SMILES | XiGFP reactiv | ARNT-TACC3 inh | sPLA2-III inh | SR-BI DiI inh | SR-BI uptake up | NSD2 HMT inh | sPLA2 confirm | 535nm interf | others
Cc1ccc(-c2nnc(SCC(=O)NNC(=S)Nc3ccccc3)n2C2CCCCC2)cc1 | . | . | 28* | . | . | -10 | 33* | -9 | BODIPY interf DR=>122
Cc1ncc(CO)c(/C=N/NC(=S)Nc2ccc(F)cc2)c1O | 0 | 54* | 20* | 13 | -13 | 7 | 20* | -5
COc1cc(OC)cc(C(=O)N2CCCc3ccccc32)c1 | . | 2 | 20* | 41 | -41 | -1 | -1 | -16
C[C@@H]1CN([C@@H](C)CO)C(=O)c2cc(NS(=O)(=O)c3ccc(Cl)cc3)ccc2O[C@H]1CN(C)S(C)(=O)=O | 0 | . | . | . | . | . | . | .
Cc1ccc(SCC(=O)N(C)CC(=O)Nc2cccc(F)c2)cc1 | 0 | -9 | -1 | 2 | -2 | -3 | . | .
CCCCOc1ccc(/C(O)=C(\C#N)c2nc3ccccc3[nH]2)cc1 | 0 | 2 | 3 | 12 | -12 | -3 | . | .
COc1cc(C(=O)Nc2cccc(-c3nc4cc(C)ccc4o3)c2)cc(OC)c1OC | 0 | -3 | 19* | . | . | 38 | -17 | -24
Cc1ccc(NC(=S)NNC(=O)CSc2nc3ccccc3c(=O)n2-c2ccc(Cl)cc2)cc1 | . | . | 29* | . | . | 4 | 24* | 2
O=[N+]([O-])c1ccccc1/C=N/n1c(-c2ccccc2)n[nH]c1=S | 0 | 2 | 20* | 5 | -5 | 6 | 29* | 1
NC(=O)C1CC(=O)N(c2ccc(OCc3ccc(Cl)cc3)cc2)C1 (configuration not stated) | 0 | -3 | 20* | -11 | 11 | 1 | 12 | -8
O=[N+]([O-])c1ccc(Sc2ccncn2)c([N+](=O)[O-])c1 | 2 | . | 3 | . | . | 6 | . | .
CCOc1cccc(/C=N/NC(=S)Nc2cc(S(=O)(=O)N3CCOCC3)ccc2N2CCOCC2)c1O | 0 | 12 | 23* | 94* | -94 | 0 | 33* | -16
Cc1cc(C)c(C(=O)COC(=O)c2ccc([N+](=O)[O-])o2)cc1C | 1 | 0 | -4 | 24 | -23 | -19 | . | .
COc1ccc(CCN2CCCn3c2nc2c3c(=O)n(CC(C)C)c(=O)n2C)cc1OC | 0 | -2 | 24* | -3 | 3 | 20 | 13 | -17
CSc1nc(-c2ccco2)cc(-c2ccccc2)c1C#N | . | -1 | 1 | 65 | -65 | -1 | . | .
C/C=C/c1ccccc1[C@@H]1[C@@H](C#N)N(C(=O)NC2CCCCC2)[C@H]1CO | 0 | . | . | . | . | . | . | .
COc1ccc(CNC(=O)C[C@H]2C[C@@H]3c4cc(N(C)C)ccc4O[C@@H]3[C@@H](CO)O2)cc1 | 0 | . | . | . | . | . | . | .
CCNC(=S)NNc1nnc(-c2ccccc2)c(-c2ccccc2)n1 | 0 | 3 | 24* | 2 | -2 | 2 | 50* | 0 | BODIPY interf DR=>122
